Results: ChEMBL document CHEMBL4346684, “Synthesis and structure-bactericidal activity relationships of non-ketolides: 9-Oxime clarithromycin 11,12-cyclic carbonate featured with three-to eight-atom-length spacers at 3-OH” (Eur J Med Chem, 2019)
≈ marks a conversion by molar mass, not a printed value.

Key:
Type in all cases: functional
[1] = test system: Streptococcus pyogenes; assay: Antimicrobial activity against inducibly erythromycin resistant Streptococcus pyogenes 01-968 expressing i-ermA incubated in CAMHB medium for 20 to 24 hrs by two-fold microbroth dilution method
[2] = test system: Haemophilus influenzae; assay: Antimicrobial activity against azithromycin-susceptible Haemophilus influenzae ATCC 49247 incubated in HTM broth medium for 20 to 24 hrs by two-fold microbroth dilution method
[3] = test system: Streptococcus pyogenes; assay: Ratio of MBC to MIC for inducibly erythromycin resistant Streptococcus pyogenes 01-968 expressing i-ermA
[4] = test system: Staphylococcus aureus; assay: Ratio of MBC to MIC for inducibly erythromycin-resistant and methicillin resistant Staphylococcus aureus PU32 expressing i-ermA
[5] = test system: Staphylococcus aureus; assay: Bactericidal activity against inducibly erythromycin-resistant and methicillin resistant Staphylococcus aureus PU32 expressing i-ermA assessed as reduction in colony formation incubated in CAMHB medium for 20 hrs followed by 24 hrs subculturing in the medium without test compound
[6] = test system: Streptococcus pyogenes; assay: Bactericidal activity against inducibly erythromycin resistant Streptococcus pyogenes 01-968 expressing i-ermA assessed as reduction in colony formation incubated in CAMHB medium for 20 to 24 hrs followed by 24 hrs subculturing in the medium without test compound
[7] = test system: Streptococcus pneumoniae; assay: Antimicrobial activity against erythromycin-susceptible Streptococcus pneumoniae ATCC 49619 incubated in CAMHB medium for 20 to 24 hrs by two-fold microbroth dilution method
[8] = test system: Haemophilus influenzae; assay: Bactericidal activity against azithromycin-susceptible Haemophilus influenzae ATCC 49247 assessed as reduction in colony formation incubated in HTM broth medium for 20 to 24 hrs followed by 24 hrs subculturing in the medium without test compound
[9] = test system: Staphylococcus aureus; assay: Antimicrobial activity against constitutively erythromycin resistant and methicillin resistant Staphylococcus aureus PU20 expressing c-ermC incubated in CAMHB medium for 20 hrs by two-fold microbroth dilution method; details: PU20, 20 h
Summary of the method: (§1)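 Purified fresh Staphylococcus isolate at about 5×10^5 CFU/ml final in CAMHB, 35 °C for 20 h. Each run included ATCC strains and reference antibiotics as QC, plus an antibiotic-free growth control.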

[10] = test system: Staphylococcus aureus; assay: Bactericidal activity against constitutively erythromycin resistant and methicillin-resistant Staphylococcus aureus PU20 expressing c-ermC assessed as reduction in colony formation incubated in CAMHB medium for 20 hrs followed by 24 hrs subculturing in the medium without test compound
[11] = test system: Streptococcus pneumoniae; assay: Bactericidal activity against mef-encoded erythromycin resistant Streptococcus pneumoniae PU09 assessed as reduction in colony formation incubated in CAMHB medium for 20 to 24 hrs followed by 24 hrs subculturing in the medium without test compound
[12] = test system: Streptococcus pneumoniae; assay: Bactericidal activity against erythromycin-susceptible Streptococcus pneumoniae ATCC 49619 assessed as reduction in colony formation incubated in CAMHB medium for 20 to 24 hrs followed by 24 hrs subculturing in the medium without test compound
[13] = test system: Staphylococcus aureus; assay: Antimicrobial activity against inducibly erythromycin-resistant and methicillin resistant Staphylococcus aureus PU32 expressing i-ermA incubated in CAMHB medium for 20 hrs by two-fold microbroth dilution method; details: PU32, 20 h; summary of the method: as §1
[14] = test system: Streptococcus pneumoniae; assay: Ratio of MBC to MIC for mef-encoded erythromycin resistant Streptococcus pneumoniae PU09
[15] = test system: Streptococcus pneumoniae; assay: Ratio of MBC to MIC for erythromycin-susceptible Streptococcus pneumoniae ATCC 49619
[16] = test system: Haemophilus influenzae; assay: Ratio of MBC to MIC for azithromycin-susceptible Haemophilus influenzae ATCC 49247
[17] = test system: Streptococcus pneumoniae; assay: Antimicrobial activity against mef-encoded erythromycin resistant Streptococcus pneumoniae PU09 incubated in CAMHB medium for 20 to 24 hrs by two-fold microbroth dilution method
[18] = test system: Streptococcus pneumoniae; assay: Antimicrobial activity against constitutively erythromycin resistant Streptococcus pneumoniae PU27 expressing c-erm incubated in CAMHB medium for 20 to 24 hrs by two-fold microbroth dilution method
Summary of the method: (§2)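 Purified fresh Streptococcus isolate at about 5×10^5 CFU/ml final in CAMHB with 5% horse serum, 35 °C for 20–24 h. […] Each run included ATCC strains and reference antibiotics as QC, plus an antibiotic-free growth control.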

[19] = test system: Staphylococcus aureus; assay: Antimicrobial activity against inducibly erythromycin-resistant Staphylococcus aureus PU32 expressing i-ermA incubated in CAMHB medium for 20 hrs by two-fold microbroth dilution method; details: PU32, 20 h
Summary of the method: (§3)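 Purified fresh Staphylococcus isolate at about 5×10^5 CFU/ml final in CAMHB, 35 °C for 20 h. […] Each run included ATCC strains and reference antibiotics as QC, plus an antibiotic-free growth control.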

[20] = test system: Staphylococcus aureus; assay: Antimicrobial activity against constitutively erythromycin resistant Staphylococcus aureus PU20 expressing c-ermC incubated in CAMHB medium for 20 hrs by two-fold microbroth dilution method; details: PU20, 20 h; summary of the method: as §3
[21] = test system: Staphylococcus aureus; assay: Antimicrobial activity against inducibly erythromycin resistant Staphylococcus aureus PU64 expressing i-ermA incubated in CAMHB medium for 20 hrs by two-fold microbroth dilution method; details: PU64, 20 h; summary of the method: as §3
[22] = test system: Staphylococcus epidermidis; assay: Antimicrobial activity against Staphylococcus epidermidis E1 incubated in CAMHB medium for 20 hrs by two-fold microbroth dilution method; details: E1, 20 h
Summary of the method: (§4)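 Clinical isolates and ATCC strains, purified by plate activation and used fresh; inoculum about 5×10^5 CFU/ml final. Grown in CAMHB at 35 °C for 20 h.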

[23] = test system: Streptococcus pyogenes; assay: Antimicrobial activity against constitutively erythromycin resistant Streptococcus pyogenes A2 expressing c-erm incubated in CAMHB medium for 20 to 24 hrs by two-fold microbroth dilution method; summary of the method: as §2
[24] = test system: Staphylococcus aureus; assay: Antimicrobial activity against erythromycin-susceptible Staphylococcus aureus ATCC 29213 incubated in CAMHB medium for 20 hrs by two-fold microbroth dilution method; details: ATCC 29213, 20 h; summary of the method: as §4
[25] = test system: Streptococcus pyogenes; assay: Antimicrobial activity against erythromycin-susceptible Streptococcus pyogenes A3 incubated in CAMHB medium for 20 to 24 hrs by two-fold microbroth dilution method

SMILES | MIC [1] [µg/mL] | MIC [2] [µg/mL] | Ratio [3] | Ratio [4] | MBC [5] [µg/mL] | MBC [6] [µg/mL] | MIC [7] [µg/mL] | MBC [8] [µg/mL] | MIC [9] [µg/mL] | MBC [11] [µg/mL] | MBC [12] [µg/mL] | MIC [13] [µg/mL] | Ratio [14] | Ratio [15] | Ratio [16] | MIC [17] [µg/mL] | MIC [18] [µg/mL] | MIC [19] [µg/mL] | MIC [20] [µg/mL] | MIC [21] [µg/mL] | also measured
CC[C@H]1OC(=O)[C@H](C)[C@@H](OC(=O)NCCCc2ccc3c(c2)c(=O)c(C(=O)O)cn3C2CC2)[C@H](C)[C@@H](O[C@@H]2O[C@H](C)C[C@H](N(C)C)[C@H]2O)[C@](C)(OC)C[C@@H](C)/C(=N\OC)[C@H](C)[C@H]2OC(=O)O[C@@]21C | 4 (≈ 4.18 µM) | 256 (≈ 267 µM) | 2 | >8 | > 256 | 8 (≈ 8.36 µM) | 1 (≈ 1.04 µM) | 256 (≈ 267 µM) | 256 (≈ 267 µM) | 8 (≈ 8.36 µM) | 2 (≈ 2.09 µM) | 32 (≈ 33.4 µM) | 4 | 2 | 1 | 2 (≈ 2.09 µM) | – | – | – | – | MBC [10]: > 256 µg/mL
CC[C@H]1OC(=O)[C@H](C)[C@@H](OC(=O)NCCCCc2cccnc2)[C@H](C)[C@@H](O[C@@H]2O[C@H](C)C[C@H](N(C)C)[C@H]2O)[C@](C)(OC)C[C@@H](C)/C(=N\OC)[C@H](C)[C@H]2OC(=O)O[C@@]21C | 128 (≈ 156 µM) | 256 (≈ 312 µM) | 1 | >8 | > 256 | 128 (≈ 156 µM) | 0.5 (≈ 0.609 µM) | 256 (≈ 312 µM) | > 256 | 8 (≈ 9.74 µM) | 2 (≈ 2.44 µM) | 32 (≈ 39 µM) | 1 | 4 | 1 | 8 (≈ 9.74 µM) | – | – | – | – | –
C=CCO/N=C1\[C@H](C)C[C@@](C)(OC)[C@H](O[C@@H]2O[C@H](C)C[C@H](N(C)C)[C@H]2O)[C@@H](C)[C@H](OCC#Cc2ccc(N)nc2)[C@@H](C)C(=O)O[C@H](CC)[C@@]2(C)OC(=O)O[C@@H]2[C@H]1C | – | – | – | – | – | – | 2 (≈ 2.5 µM) | – | – | – | – | – | – | – | – | 4 (≈ 4.99 µM) | 64 (≈ 79.9 µM) | 256 (≈ 320 µM) | 256 (≈ 320 µM) | 256 (≈ 320 µM) | MIC [22]: 256 µg/mL (≈ 320 µM); MIC [23]: 64 µg/mL (≈ 79.9 µM); MIC [24]: 32 µg/mL (≈ 40 µM); MIC [25]: 4 µg/mL (≈ 4.99 µM)
C=CCO/N=C1\[C@H](C)C[C@@](C)(OC)[C@H](O[C@@H]2O[C@H](C)C[C@H](N(C)C)[C@H]2O)[C@@H](C)[C@H](OCC#Cc2cccc(N)n2)[C@@H](C)C(=O)O[C@H](CC)[C@@]2(C)OC(=O)O[C@@H]2[C@H]1C | – | – | – | – | – | – | 4 (≈ 4.99 µM) | – | – | – | – | – | – | – | – | 4 (≈ 4.99 µM) | 64 (≈ 79.9 µM) | 256 (≈ 320 µM) | 256 (≈ 320 µM) | 128 (≈ 160 µM) | MIC [22]: 256 µg/mL (≈ 320 µM); MIC [23]: 64 µg/mL (≈ 79.9 µM); MIC [24]: 64 µg/mL (≈ 79.9 µM); MIC [25]: 4 µg/mL (≈ 4.99 µM)
CC[C@H]1OC(=O)[C@H](C)[C@@H](O[C@H]2C[C@@](C)(OC)[C@@H](O)[C@H](C)O2)[C@H](C)[C@@H](O[C@@H]2O[C@H](C)C[C@H](N(C)C)[C@H]2O)[C@](C)(O)C[C@@H](C)CN(C)[C@H](C)[C@@H](O)[C@]1(C)O [AZITHROMYCIN] | – | – | – | – | – | – | 0.25 (≈ 0.334 µM) | – | – | – | – | – | – | – | – | 16 (≈ 21.4 µM) | 64 (≈ 85.4 µM) | > 256 | > 256 | > 256 | MIC [22]: > 256 µg/mL; MIC [23]: 128 µg/mL (≈ 171 µM); MIC [24]: 2 µg/mL (≈ 2.67 µM); MIC [25]: 0.25 µg/mL (≈ 0.334 µM)
C#CCNCCC(=O)O[C@H]1[C@H](C)[C@@H](O[C@@H]2O[C@H](C)C[C@H](N(C)C)[C@H]2O)[C@](C)(OC)C[C@@H](C)/C(=N\OC)[C@H](C)[C@H]2OC(=O)O[C@]2(C)[C@@H](CC)OC(=O)[C@@H]1C | 0.5 (≈ 0.663 µM) | 128 (≈ 170 µM) | >8 | >8 | > 128 | > 4 | 0.13 (≈ 0.172 µM) | 128 (≈ 170 µM) | 256 (≈ 340 µM) | 4 (≈ 5.31 µM) | 1 (≈ 1.33 µM) | 16 (≈ 21.2 µM) | 2 | 8 | 1 | 2 (≈ 2.65 µM) | – | – | – | – | MBC [10]: > 256 µg/mL
C=CCO/N=C1\[C@H](C)C[C@@](C)(OC)[C@H](O[C@@H]2O[C@H](C)C[C@H](N(C)C)[C@H]2O)[C@@H](C)[C@H](OCC#Cc2cncc(C#N)c2)[C@@H](C)C(=O)O[C@H](CC)[C@@]2(C)OC(=O)O[C@@H]2[C@H]1C | – | – | – | – | – | – | 4 (≈ 4.93 µM) | – | – | – | – | – | – | – | – | 8 (≈ 9.86 µM) | 64 (≈ 78.9 µM) | 128 (≈ 158 µM) | 128 (≈ 158 µM) | 128 (≈ 158 µM) | MIC [22]: 256 µg/mL (≈ 316 µM); MIC [23]: 128 µg/mL (≈ 158 µM); MIC [24]: 64 µg/mL (≈ 78.9 µM); MIC [25]: 4 µg/mL (≈ 4.93 µM)
C=CCNCCC(=O)O[C@H]1[C@H](C)[C@@H](O[C@@H]2O[C@H](C)C[C@H](N(C)C)[C@H]2O)[C@](C)(OC)C[C@@H](C)/C(=N\OC)[C@H](C)[C@H]2OC(=O)O[C@]2(C)[C@@H](CC)OC(=O)[C@@H]1C | 1 (≈ 1.32 µM) | 256 (≈ 339 µM) | >8 | >8 | > 256 | > 8 | 1 (≈ 1.32 µM) | 256 (≈ 339 µM) | > 256 | 8 (≈ 10.6 µM) | 2 (≈ 2.65 µM) | 32 (≈ 42.3 µM) | – | 2 | 1 | 4 (≈ 5.29 µM) | – | – | – | – | –
CC[C@H]1OC(=O)[C@H](C)[C@@H](OC(=O)NCC#Cc2cccnc2)[C@H](C)[C@@H](O[C@@H]2O[C@H](C)C[C@H](N(C)C)[C@H]2O)[C@](C)(OC)C[C@@H](C)/C(=N\OC)[C@H](C)[C@H]2OC(=O)O[C@@]21C | 1 (≈ 1.25 µM) | > 256 | 4 | >8 | > 128 | 4 (≈ 4.98 µM) | 0.03 (≈ 0.0374 µM) | – | > 256 | 2 (≈ 2.49 µM) | 0.062 (≈ 0.0772 µM) | 16 (≈ 19.9 µM) | 4 | 2 | – | 0.5 (≈ 0.623 µM) | – | – | – | – | –
